According to ChEMBL document CHEMBL3351561, “Discovery of 9-(1-anilinoethyl)-2-morpholino-4-oxo-pyrido[1,2-a]pyrimidine-7-carboxamides as PI3Kβ/δ inhibitors for the treatment of PTEN-deficient tumours” (Bioorg Med Chem Lett, 2014):
Converted amounts (≈) assume the structure as drawn.

Key:
[1] = Ratio of total plasma concentration in PTEN-null human PC3 cells xenografted in SCID mouse at 100 mg/kg, po single dose at 0.5 hrs to IC50 for PI3Kbeta in human […] cells; design: species or system PC-3
Method in brief: (§1)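 SCID mice bearing PTEN-null PC3 prostate tumour xenografts got a single oral dose given as a suspension. Total plasma concentration was measured at the sampled time points (0.5, 4 or 8 h). The value is the […] cover over the PI3Kβ cellular IC50, which comes from inhibition of Ser473 Akt phosphorylation in PTEN-null MDA-MB-468 breast adenocarcinoma cells.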

[2] = Ratio of total plasma concentration in PTEN-null human PC3 cells xenografted in SCID mouse at 100 mg/kg, po single dose at 4 hrs to IC50 for PI3Kbeta in human MAD-MB-468 cells; design: species or system PC-3
[3] = molecular target: T1, Phosphatidylinositol 4,5-bisphosphate 3-kinase catalytic subunit beta isoform (Homo sapiens, UniProt P42338); test: Inhibition of PI3Kbeta in human MAD-MB-468 cells assessed as inhibition of Ser473 Akt phosphorylation by cellular potency assay
[4] = Apparent permeability from apical (pH 6.5) to […] of human Caco2 cells; type: ADME, cell-based; details: Caco-2, pH 6.5
[5] = Buffer/octanol partition coefficient, log D of the compound at pH 7.4 by shake flask method; type: physicochemical
Method in brief: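 LogD at pH 7.4 was measured by shake-flask with a buffer/octanol volume ratio of 100:1.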

[6] = Intrinsic clearance in human hepatocytes measured per 10^6 cells; type: ADME, cell-based, Hepatocyte; details: read-out: CLH
Method in brief: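 Intrinsic clearance was measured in human hepatocytes and is expressed in µL/min/10^6 cells.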

[7] = Solubility of the compound in phosphate buffer at pH 7.4; type: physicochemical
Method in brief: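 Solubility was measured from solid material in phosphate buffer at pH 7.4.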

[8] = molecular target: T2, Phosphatidylinositol 4,5-bisphosphate 3-kinase catalytic subunit alpha isoform (Homo sapiens, UniProt P42336); test: Inhibition of human recombinant PI3Kalpha assessed as depletion of ATP substrate by Ultra Glo luciferase assay
Method in brief: (§2)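 Enzyme IC50s are reported as the geometric mean of 3 or more values.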

[9] = molecular target: T1, Phosphatidylinositol 4,5-bisphosphate 3-kinase catalytic subunit beta isoform; test: Inhibition of human recombinant PI3Kbeta assessed as depletion of ATP substrate by Ultra Glo luciferase assay; method in brief: as §2
[10] = molecular target: Phosphatidylinositol 4,5-bisphosphate 3-kinase catalytic subunit gamma isoform (Homo sapiens, UniProt P48736); test: Inhibition of human recombinant PI3Kgamma assessed as depletion of ATP substrate by Ultra Glo luciferase assay; method in brief: as §2
[11] = molecular target: T3, Phosphatidylinositol 4,5-bisphosphate 3-kinase catalytic subunit delta isoform (Homo sapiens, UniProt O00329); test: Inhibition of human recombinant PI3Kdelta assessed as depletion of ATP substrate by Ultra Glo luciferase assay; method in brief: as §2
T3 sequence (O00329 whole entry): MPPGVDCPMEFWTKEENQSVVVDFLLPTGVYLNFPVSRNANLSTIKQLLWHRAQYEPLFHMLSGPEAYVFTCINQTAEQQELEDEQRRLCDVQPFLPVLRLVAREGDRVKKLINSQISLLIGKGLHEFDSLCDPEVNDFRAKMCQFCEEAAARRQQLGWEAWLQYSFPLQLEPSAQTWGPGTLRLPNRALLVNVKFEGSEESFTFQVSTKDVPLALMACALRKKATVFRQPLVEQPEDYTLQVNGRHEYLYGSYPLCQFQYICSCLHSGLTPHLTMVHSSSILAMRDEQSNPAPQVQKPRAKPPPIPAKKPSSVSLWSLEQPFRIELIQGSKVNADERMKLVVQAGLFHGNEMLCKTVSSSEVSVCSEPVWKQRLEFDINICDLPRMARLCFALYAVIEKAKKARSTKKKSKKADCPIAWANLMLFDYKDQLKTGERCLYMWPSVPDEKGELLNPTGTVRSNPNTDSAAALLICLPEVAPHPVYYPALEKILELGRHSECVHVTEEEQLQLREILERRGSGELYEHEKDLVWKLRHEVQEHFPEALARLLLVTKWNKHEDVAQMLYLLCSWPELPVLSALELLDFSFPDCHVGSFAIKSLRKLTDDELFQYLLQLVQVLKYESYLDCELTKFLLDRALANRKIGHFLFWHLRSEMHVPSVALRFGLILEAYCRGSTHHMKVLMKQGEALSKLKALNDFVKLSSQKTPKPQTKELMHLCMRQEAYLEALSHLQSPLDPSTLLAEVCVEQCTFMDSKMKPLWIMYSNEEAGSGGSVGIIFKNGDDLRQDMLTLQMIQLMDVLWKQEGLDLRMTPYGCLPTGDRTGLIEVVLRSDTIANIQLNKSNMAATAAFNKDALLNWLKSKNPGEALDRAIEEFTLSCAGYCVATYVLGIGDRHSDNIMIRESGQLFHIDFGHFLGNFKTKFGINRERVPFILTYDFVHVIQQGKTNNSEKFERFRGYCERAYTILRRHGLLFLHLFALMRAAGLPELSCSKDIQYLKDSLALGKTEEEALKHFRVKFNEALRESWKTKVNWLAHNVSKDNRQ

[12] = molecular target: T2, Phosphatidylinositol 4,5-bisphosphate 3-kinase catalytic subunit alpha isoform; test: Inhibition of PI3Kalpha in human BT474 cells assessed as inhibition of […] Akt phosphorylation after 2 hrs by fluorescence assay; type: cell-based, BT-474
Method in brief: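 BT474 cells were seeded in DMEM with 10% FCS and 1% glutamine and left to adhere overnight, then treated with compound in DMSO for 2 h at 37 °C and 5% CO2. Cells were lysed with a phosphatase/protease-inhibitor buffer. Lysate was captured on anti-total-Akt plates, probed with anti-phospho-Akt Thr308 and an HRP secondary, and read by fluorescence (ex 325/em 420 nm). Values are the geometric mean of ≥2 determinations.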

[13] = Fraction unbound in mouse plasma; type: ADME, cell-free
Method in brief: (§3)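 Protein binding was measured in nude mouse plasma and in human plasma and is expressed as fraction unbound (%).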

[14] = Fraction unbound in human plasma; type: ADME, cell-free; method in brief: as §3
[15] = Clearance in mouse plasma at 5 umol/kg, iv and 30 umol/kg, po; type: ADME, organism-based
Method in brief: (§4)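 […] mice were dosed at 5 µmol/kg i.v. and 30 µmol/kg p.o. Clearance is given in mL/min/kg and oral bioavailability in %.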

[16] = Bioavailability in mouse plasma at 5 umol/kg, iv and 30 umol/kg, po; type: ADME, organism-based; method in brief: as §4
[17] = Half life in mouse plasma at 5 umol/kg, iv and 30 umol/kg, po; type: ADME, organism-based
Mus musculus [18] = test: Inhibition of Akt phosphorylation in SCID mouse xenografted with PTEN-null human PC3 cells at 100 mg/kg, po measured after 30 mins; type: functional; details: PC-3, 0.5 h
Method in brief: (§5)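 SCID mice carrying PTEN-null PC3 prostate xenografts received a single oral dose as a suspension (50, 100 or 200 mg/kg).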

Mus musculus [19] = test: Inhibition of Akt phosphorylation in SCID mouse xenografted with PTEN-null human PC3 cells at 100 mg/kg, po measured after 4 hrs; type: functional; details: PC-3, 4 h; method in brief: as §5
[20] = Total plasma concentration in SCID mouse xenografted with PTEN-null human PC3 cells at 100 mg/kg, po measured after 30 mins; type: ADME, organism-based, PC-3; design: dose 100 mg/kg, route oral
Method in brief: (§6)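 Total plasma concentration was measured in SCID mice carrying PC3 xenografts after a single oral dose given as a suspension (50, 100 or 200 mg/kg). Samples were taken at 0.5 to 8 h.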

[21] = Total plasma concentration in SCID mouse xenografted with PTEN-null human PC3 cells at 100 mg/kg, po measured after 4 hrs; type: ADME, organism-based, PC-3; design: dose 100 mg/kg, route oral; method in brief: as §6
Homo sapiens = species on record: Homo sapiens; test: Ratio of IC50 for PI3Kalpha human BT474 cells to IC50 PI3Kbeta in human […] cells
[22] = Total plasma concentration in SCID mouse xenografted with PTEN-null human PC3 cells at 200 mg/kg, po measured after 30 mins; type: ADME, organism-based, PC-3; design: dose 200 mg/kg, route oral; method in brief: as §6
[23] = Total plasma concentration in SCID mouse xenografted with PTEN-null human PC3 cells at 200 mg/kg, po measured after 4 hrs; type: ADME, organism-based, PC-3; design: dose 200 mg/kg, route oral; method in brief: as §6
[24] = Total plasma concentration in SCID mouse xenografted with PTEN-null human PC3 cells at 200 mg/kg, po measured after 8 hrs; type: ADME, organism-based, PC-3; design: dose 200 mg/kg, route oral; method in brief: as §6
[25] = Ratio of total plasma concentration in PTEN-null human PC3 cells xenografted in SCID mouse at 200 mg/kg, po single dose at 0.5 hrs to IC50 for PI3Kbeta in human […] cells; design: species or system PC-3; method in brief: as §1
[26] = Ratio of total plasma concentration in PTEN-null human PC3 cells xenografted in SCID mouse at 200 mg/kg, po single dose at 4 hrs to IC50 for PI3Kbeta in human […] cells; design: species or system PC-3; method in brief: as §1
[27] = Ratio of total plasma concentration in PTEN-null human PC3 cells xenografted in SCID mouse at 200 mg/kg, po single dose at 8 hrs to IC50 for PI3Kbeta in human […] cells; design: species or system PC-3; method in brief: as §1
Mus musculus [28] = test: Inhibition of Akt phosphorylation in SCID mouse xenografted with PTEN-null human PC3 cells at 200 mg/kg, po measured after 30 mins; type: functional; details: PC-3, 0.5 h; method in brief: as §5
Mus musculus [29] = test: Inhibition of Akt phosphorylation in SCID mouse xenografted with PTEN-null human PC3 cells at 200 mg/kg, po measured after 4 hrs; type: functional; details: PC-3, 4 h; method in brief: as §5
Mus musculus [30] = test: Inhibition of Akt phosphorylation in SCID mouse xenografted with PTEN-null human PC3 cells at 200 mg/kg, po measured after 8 hrs; type: functional; details: PC-3, 8 h; method in brief: as §5

T1 sequence (P42338 whole entry, canonical isoform): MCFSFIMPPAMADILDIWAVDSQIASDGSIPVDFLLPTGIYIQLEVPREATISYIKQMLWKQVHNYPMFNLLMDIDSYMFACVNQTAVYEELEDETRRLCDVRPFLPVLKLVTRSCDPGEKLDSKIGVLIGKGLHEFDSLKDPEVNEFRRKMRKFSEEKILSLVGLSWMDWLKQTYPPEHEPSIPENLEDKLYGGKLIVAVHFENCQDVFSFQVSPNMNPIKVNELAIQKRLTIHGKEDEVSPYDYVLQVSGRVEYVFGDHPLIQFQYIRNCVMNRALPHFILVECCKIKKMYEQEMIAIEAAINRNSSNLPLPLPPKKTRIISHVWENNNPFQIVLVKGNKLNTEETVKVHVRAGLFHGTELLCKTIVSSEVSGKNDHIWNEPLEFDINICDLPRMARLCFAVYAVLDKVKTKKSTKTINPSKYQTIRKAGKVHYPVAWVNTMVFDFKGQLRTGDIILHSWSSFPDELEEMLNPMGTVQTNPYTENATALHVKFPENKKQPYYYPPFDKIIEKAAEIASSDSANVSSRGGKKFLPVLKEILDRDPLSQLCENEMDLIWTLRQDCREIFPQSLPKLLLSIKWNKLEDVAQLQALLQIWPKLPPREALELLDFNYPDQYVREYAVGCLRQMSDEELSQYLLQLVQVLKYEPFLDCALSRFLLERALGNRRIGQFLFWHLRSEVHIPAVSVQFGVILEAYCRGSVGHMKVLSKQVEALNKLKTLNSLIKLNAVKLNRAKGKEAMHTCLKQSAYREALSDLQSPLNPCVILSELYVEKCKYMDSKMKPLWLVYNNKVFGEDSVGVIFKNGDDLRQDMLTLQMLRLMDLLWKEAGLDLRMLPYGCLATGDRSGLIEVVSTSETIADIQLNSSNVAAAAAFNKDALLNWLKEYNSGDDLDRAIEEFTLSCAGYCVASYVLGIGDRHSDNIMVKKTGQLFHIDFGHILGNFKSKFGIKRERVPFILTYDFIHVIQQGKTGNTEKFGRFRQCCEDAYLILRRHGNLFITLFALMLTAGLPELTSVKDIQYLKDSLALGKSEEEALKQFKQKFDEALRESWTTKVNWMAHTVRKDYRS
T2 sequence (P42336 whole entry, canonical isoform): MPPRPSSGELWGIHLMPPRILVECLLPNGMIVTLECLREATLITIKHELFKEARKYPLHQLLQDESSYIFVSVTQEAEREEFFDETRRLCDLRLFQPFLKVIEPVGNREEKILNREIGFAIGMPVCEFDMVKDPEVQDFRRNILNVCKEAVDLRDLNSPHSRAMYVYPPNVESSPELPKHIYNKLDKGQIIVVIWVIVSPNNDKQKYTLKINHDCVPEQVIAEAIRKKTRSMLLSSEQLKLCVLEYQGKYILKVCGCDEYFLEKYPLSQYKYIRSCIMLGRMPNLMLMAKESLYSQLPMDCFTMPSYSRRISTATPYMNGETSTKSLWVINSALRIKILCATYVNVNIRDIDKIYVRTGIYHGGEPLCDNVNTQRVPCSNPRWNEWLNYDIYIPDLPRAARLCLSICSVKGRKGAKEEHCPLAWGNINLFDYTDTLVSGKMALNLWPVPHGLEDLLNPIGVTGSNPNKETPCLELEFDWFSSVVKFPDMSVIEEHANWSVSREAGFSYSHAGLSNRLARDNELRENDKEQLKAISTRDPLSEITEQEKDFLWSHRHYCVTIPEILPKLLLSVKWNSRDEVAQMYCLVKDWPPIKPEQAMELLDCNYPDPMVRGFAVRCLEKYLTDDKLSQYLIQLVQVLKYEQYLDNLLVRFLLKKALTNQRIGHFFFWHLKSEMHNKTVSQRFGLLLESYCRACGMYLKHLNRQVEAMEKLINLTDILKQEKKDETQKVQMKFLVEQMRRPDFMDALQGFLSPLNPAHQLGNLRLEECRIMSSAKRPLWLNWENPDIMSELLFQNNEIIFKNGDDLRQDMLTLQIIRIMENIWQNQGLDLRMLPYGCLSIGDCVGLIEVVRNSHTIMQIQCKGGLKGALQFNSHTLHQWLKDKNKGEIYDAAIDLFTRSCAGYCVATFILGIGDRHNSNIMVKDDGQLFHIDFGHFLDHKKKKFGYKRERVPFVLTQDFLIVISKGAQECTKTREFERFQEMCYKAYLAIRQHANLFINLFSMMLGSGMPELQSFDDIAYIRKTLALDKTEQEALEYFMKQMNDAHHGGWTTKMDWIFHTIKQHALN
Phosphatidylinositol 4,5-bisphosphate 3-kinase catalytic subunit gamma isoform, sequence (P48736 whole entry, canonical isoform): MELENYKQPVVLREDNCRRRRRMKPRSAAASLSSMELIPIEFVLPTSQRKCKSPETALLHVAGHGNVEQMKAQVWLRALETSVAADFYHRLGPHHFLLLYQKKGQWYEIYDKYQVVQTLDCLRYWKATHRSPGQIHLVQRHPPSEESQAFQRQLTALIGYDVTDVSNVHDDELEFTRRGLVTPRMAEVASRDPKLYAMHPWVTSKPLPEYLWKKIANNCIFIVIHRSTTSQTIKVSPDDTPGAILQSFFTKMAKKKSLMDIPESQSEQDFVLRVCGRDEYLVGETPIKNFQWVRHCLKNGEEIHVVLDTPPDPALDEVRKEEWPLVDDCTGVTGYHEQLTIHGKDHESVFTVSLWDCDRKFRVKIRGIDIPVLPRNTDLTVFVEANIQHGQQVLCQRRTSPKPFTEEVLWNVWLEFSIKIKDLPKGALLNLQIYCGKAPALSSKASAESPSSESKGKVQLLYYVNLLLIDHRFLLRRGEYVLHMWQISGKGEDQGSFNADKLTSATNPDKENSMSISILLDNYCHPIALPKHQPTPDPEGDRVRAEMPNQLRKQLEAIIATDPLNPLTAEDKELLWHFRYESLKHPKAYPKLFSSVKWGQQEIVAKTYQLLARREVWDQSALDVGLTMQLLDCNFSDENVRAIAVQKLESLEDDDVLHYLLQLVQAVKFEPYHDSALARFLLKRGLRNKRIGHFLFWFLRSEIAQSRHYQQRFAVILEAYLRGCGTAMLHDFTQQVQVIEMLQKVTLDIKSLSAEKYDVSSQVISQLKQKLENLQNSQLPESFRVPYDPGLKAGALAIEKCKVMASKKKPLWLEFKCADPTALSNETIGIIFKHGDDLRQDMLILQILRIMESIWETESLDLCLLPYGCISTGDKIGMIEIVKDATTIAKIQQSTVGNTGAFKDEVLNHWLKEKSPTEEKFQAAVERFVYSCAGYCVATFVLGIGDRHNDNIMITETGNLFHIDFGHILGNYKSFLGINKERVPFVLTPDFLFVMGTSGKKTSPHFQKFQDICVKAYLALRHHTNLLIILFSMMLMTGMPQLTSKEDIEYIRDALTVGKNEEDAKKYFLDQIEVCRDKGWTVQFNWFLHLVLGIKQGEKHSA

Row | SMILES | IC50 [3] | Papp A→B [4] | logD [5] | hepatocyte CLint [6] | solubility [7] | IC50 [8] | IC50 [9] | IC50 [10] | IC50 [11] | IC50 [12] | fraction unbound [13] | fraction unbound [14] | clearance [15] | bioavailability [16] | also measured
1 | CC(Nc1ccc(F)cc1)c1cc(C(=O)N(C)C)cn2c(=O)cc(N3CCOCC3)nc12 (single isomer, unassigned; (-)) | 62 nM | 34 ×10⁻⁶ cm/s | 2.3 | 3 µL/min/1e6 cells | 130 µM (≈ 57.1 µg/mL) | 1300 nM | 37 nM | 13500 nM | 230 nM | 11600 nM | 0.12 | 0.21 | 45 mL/min/kg | 70% | Ratio [1]: 140; Ratio [2]: 16; half-life [17]: 1.1 h; inhibition in vivo at 100 mg/kg (Mus musculus [18]): 85%; inhibition in vivo at 100 mg/kg (Mus musculus [19]): 60%; concentration at 0.5 h [20]: 71 µM; concentration at 4 h [21]: 8.1 µM; Ratio IC50 (Homo sapiens): 190
2 | CC(Nc1ccc(F)c(F)c1)c1cc(C(=O)N(C)C)cn2c(=O)cc(N3CCOCC3)nc12 (single isomer, unassigned; (-)) | 34 nM | 44 ×10⁻⁶ cm/s | 2.7 | 9 µL/min/1e6 cells | 20 µM (≈ 9.15 µg/mL) | 340 nM | 7 nM | 3000 nM | 45 nM | 4700 nM | 0.087 | 0.14 | 74 mL/min/kg | 35% | concentration at 0.5 h [22]: 3.9 µM; concentration at 4 h [23]: 2.3 µM; concentration at 8 h [24]: 0.3 µM; Ratio [25]: 10; Ratio [26]: 5.9; Ratio [27]: 2.5; inhibition in vivo at 200 mg/kg (Mus musculus [28]): 81%; inhibition in vivo at 200 mg/kg (Mus musculus [29]): 81%; inhibition in vivo at 200 mg/kg (Mus musculus [30]): 71%
